Bioassay records from PubChem.
LYPLA2 counter – counter-screen for PME1 inhibitors: inhibitors of human LYPLA2; inhibition, % at 5.9 µM; AID 2177; recombinant LYPLA2, FP-Rh probe fluorescence polarization; 320,000 compounds, 0.38% hits;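 active = inhibition above the screen-wide mean plus 3 SD, limit set per campaign, cut at about 26% in these data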;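 also: 0% = LYPLA2 with DMSO and 100% = wells lacking LYPLA2 enzyme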
PME-1 inh – blocks human protein phosphatase methylesterase 1. 320,000 compounds, 0.53% hits. recombinant PME-1, FP-Rh probe fluorescence polarization. inhibition, % at 5.9 µM. AID 2130;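 active = inhibition above the campaign mean of all compounds plus 3 SD, cut at about 26% in these data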;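 also: competitive labeling of PME-1 active site by serine hydrolase directed probe; 0% = PME-1 with DMSO and 100% = wells lacking PME-1 enzyme; inhibitors block probe labeling so polarization falls and inhibition rises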
LYPLA1 counter – LYPLA1 (human) inhibition in PME1 counter-screen. recombinant LYPLA1, FP-Rh probe fluorescence polarization. O75608. inhibition, % at 5.9 µM. 320,000 compounds, 0.16% hits;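 active = inhibition above the mean of all tested compounds plus 3 SD, set per campaign, cut at about 14% in these data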;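 also: inhibitors block serine hydrolase probe labeling of LYPLA1 so polarization falls; 0% = enzyme with DMSO and 100% = wells lacking LYPLA1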
Fam108B inh – blocks mouse Fam108B hydrolase in RBBP9 counter-screen | AID 1947 | inhibition, % at 9.51 µM | 300,000 compounds, 0.33% hits | recombinant Fam108B, FP-Rh probe fluorescence polarization;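 active = inhibition above the screen mean inhibition plus 3 SD, computed separately per campaign, cut at about 18% in these data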;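 also: inhibitors lower polarization as less probe binds the enzyme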
RBBP9 inh – human RBBP9 hydrolase inhibition; O75884; recombinant RBBP9, FP-Rh probe fluorescence polarization; inhibition, % at 7.94 µM; 220,000 compounds, 0.2% hits; AID 1515;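 active = inhibition above the campaign mean of all tested compounds plus 3 SD, cut at about 14% in these data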;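 also: plate controls were DMSO wells with RBBP9 for no effect and wells lacking RBBP9 protein for full effect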
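Measured by: FP readout at 525/598 nm; material: recombinant human RBBP9; also added: Serine-hydrolase probe FP-Rh, 375 nM pre-mixing; medium: Tris buffer pH 8.0, NaCl, Pluronic; replication: one well per compound; doses: one concentration, 7.94 µM nominal, 0.794% DMSO; timing: preincubation 30 min plus labeling 45 min at 25 °C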
PAD4 FP inh – inhibitors of human PAD4; inhibition, % at 6.36 µM; recombinant PAD4, RCA probe fluorescence polarization; 330,000 compounds, 0.41% hits;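 active = percent inhibition above a cutoff equal to the mean of all tested compounds plus 3 SD, cut at about 15% in these data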;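 also: 0% = PAD4 with RCA probe and DMSO and 100% = probe without PAD4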
Target sequence (Q9UM07 whole entry, looked up): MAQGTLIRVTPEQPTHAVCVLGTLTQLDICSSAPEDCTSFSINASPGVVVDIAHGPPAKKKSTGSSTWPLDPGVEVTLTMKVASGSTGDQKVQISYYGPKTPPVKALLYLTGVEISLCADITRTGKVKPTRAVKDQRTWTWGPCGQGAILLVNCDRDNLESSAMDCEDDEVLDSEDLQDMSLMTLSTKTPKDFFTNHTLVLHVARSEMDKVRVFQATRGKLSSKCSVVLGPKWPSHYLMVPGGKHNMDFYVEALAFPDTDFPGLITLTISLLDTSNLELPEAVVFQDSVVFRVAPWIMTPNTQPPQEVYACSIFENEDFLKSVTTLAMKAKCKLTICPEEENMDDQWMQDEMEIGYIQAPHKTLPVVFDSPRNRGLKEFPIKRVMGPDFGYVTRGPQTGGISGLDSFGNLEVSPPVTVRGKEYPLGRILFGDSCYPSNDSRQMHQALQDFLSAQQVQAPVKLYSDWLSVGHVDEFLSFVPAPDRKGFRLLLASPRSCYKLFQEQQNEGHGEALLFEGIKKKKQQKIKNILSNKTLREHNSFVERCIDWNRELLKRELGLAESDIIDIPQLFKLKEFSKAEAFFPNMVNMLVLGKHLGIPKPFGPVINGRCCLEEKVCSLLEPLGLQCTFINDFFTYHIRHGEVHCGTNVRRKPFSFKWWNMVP
The depositor's hits bear a star; x = not tested or not shown. The list is not random: actives were taken first. Their share in the collection is about 1.3%.

SMILES | LYPLA2 counter | PME-1 inh | LYPLA1 counter | Fam108B inh | RBBP9 inh | PAD4 FP inh
CCOC(=O)N1CCN(C(=O)CCN2C(=O)c3ccccc3S2(=O)=O)CC1 | 0 | -1 | 0 | -3 | x | 1
CCN1CCN(c2ccc(N3CCN(S(=O)(=O)c4ccc(C)c([N+](=O)[O-])c4)CC3)nn2)CC1 | -2 | 18 | -1 | -1 | x | 1
O=c1ccc(-c2ccccc2)nn1Cc1ccc(Cl)cc1 | 38* | 4 | -3 | -4 | x | -3
CC#CCN1c2ccccc2[C@]23C[C@@H](C(=O)OC)N(C(=O)c4cc(C)oc4C)C2=NC(C(=O)OC)=C(C(=O)OC)[C@H]13 | 3 | 28* | 1 | 0 | x | -1
COC(=O)CCC(=O)OC1(C)C(=O)C2=CN(CCN3CCOCC3)C(c3ccc(OC)cc3)=CC2=C(Br)C1=O (stereo not drawn) | 9 | -1 | 3 | 6 | x | 0
CCN1/C(=C/C=C/c2oc3ccc4ccccc4c3[n+]2CC)Oc2ccc3ccccc3c21 | -33 | -57 | 58* | 118* | -26 | -73
N#CCCN(C(=O)COC(=O)c1cccc(S(=O)(=O)N2CCCC2)c1)c1ccc(F)cc1 | 6 | 4 | 2 | -3 | x | 1
O=C1CN(C(=O)c2ccccc2F)C(c2ccccc2)c2cc(F)ccc2N1 (stereo not drawn) | 9 | 30* | 2 | 1 | x | 1
O=C(Nc1ccc(F)c(Cl)c1)C1CCCN(C2=NS(=O)(=O)c3ccccc32)C1 (stereo not drawn) | 1 | 15 | -1 | x | x | -2
Cc1ccc(C(=O)NC(O)C(Cl)Cl)cc1 (stereo not drawn) | 3 | 2 | 4 | 0 | -7 | -1
CCOC(=O)c1c(C)[nH]c(C2=NNC(=Nc3ccc(OCC)cc3)SC2)c1C | 0 | 28* | -9 | 7 | 7 | -21
CC(C)CC(=O)NC(c1ccccc1Cl)c1c(O)ccc2ccccc12 (stereo not drawn) | -6 | 47* | -10 | 9 | 3 | 0
O=c1[nH]c(C2CCN(S(=O)(=O)c3cccc(C(F)(F)F)c3)CC2)nc2c1nnn2Cc1cccc(F)c1 | -4 | 11 | -3 | -2 | x | 1
NC(=O)c1oc2ccccc2c1NC(=O)C1CCCCC1 | 2 | -3 | 0 | 1 | 3 | 1
Cc1ccc2sc(NNC(=O)c3cc(=O)c4ccccc4o3)nc2c1C | 6 | 46* | -2 | 9 | -10 | -5
C[C@H](CO)N1C[C@H](C)[C@@H](CN(C)CC2CCCCC2)Oc2ccc(NC(=O)Cn3cnnn3)cc2C1=O | x | x | x | x | x | 0
CC(C)c1ccc2c(c1)C1(NN=C(c3ccccc3)S1)C(=O)N2 (stereo not drawn) | 5 | 33* | 2 | 7 | -2 | 1
Cc1nc(S/C(=C/c2ccc(-c3ccc(C(=O)O)cc3)o2)C(=O)O)n[nH]1 | -4 | -5 | -3 | 3 | -8 | -4
CN1CC2=Cc3ccccc3OC23Oc2ccccc2C=C3C1 | -2 | 12 | -4 | 3 | -1 | -1
O=C(O)CC/C(=C\c1ccc(N2CCCC2)c([N+](=O)[O-])c1)c1nc2ccccc2s1 | 7 | 40* | 9 | -2 | -4 | -2
COC(=O)c1ccc(NC(=O)C(=O)N2CCN(C(=S)Nc3cccc(OC)c3)CC2)cc1 | 56* | 1 | -7 | 1 | -6 | 2
COc1cc(/C=N/NC(=O)c2ccc3c(c2)OCCO3)c(Br)c(Br)c1O | 3 | 45* | 4 | 8 | x | 1
CCC(=O)N1CCc2cc(Br)cc(S(=O)(=O)N3CCC(C(=O)NC(C)C)CC3)c21 | 2 | 3 | 1 | 3 | x | 0
COC(=O)/C(=C(/F)Sc1cc(C)c(O)c(C)c1)C(F)(F)F | -11 | -6 | -3 | -3 | 8 | 16*
Oc1c(Br)cc(Br)cc1CNc1cnc2ccccc2c1 | -3 | 46* | -3 | 4 | x | -9
COc1cccc(Oc2ccc(S(=O)(=O)N3CCCC3)cc2[N+](=O)[O-])c1 | -2 | 26* | 0 | 2 | x | -1
CCCCCCC(=O)Nc1nc(C)c(-c2csc(Nc3cc(OC)ccc3OC)n2)s1 | -2 | 35* | -13 | 11 | 0 | -3
Cc1ccc(NC(=O)CN2C(=O)S/C(=C\c3cccn3-c3cccc(C(=O)O)c3)C2=O)c(C)c1 | 30* | -2 | -5 | -33 | -9 | -5
CC1=C(C(=O)OCc2ccccc2)C(/C=C/c2ccccc2)NC(=S)N1 (stereo not drawn) | 49* | -9 | -9 | -6 | 1 | -1
O=C(Nc1ccc(Br)cc1)NC1CCCCCCC1 | -13 | -6 | -9 | 1 | x | 1
